Laboratory results: ChEMBL document CHEMBL4665879, “Design, synthesis and evaluation of a baicalin and berberine hybrid compound as therapeutic agent for ulcerative colitis” (2020)
The source made the active and inactive calls. The rule behind the calls is not given here.

Key:
Mus musculus [1] = assay: Anti-ulcerative colitis activity in DSS-induced BALB/c mouse ulcerative colitis model assessed as inhibited inflammation in colon at 50 mg/kg administrated for 14 days by H and E staining analysis; format: functional, organism-based; settings: time 14.0 day
Outline: (§1)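 Male SPF BALB/c mice (18–22 g), n = 8 per group. Colitis induced with freshly prepared 5% DSS (MW 36,000–50,000) in pure water as drinking water ad libitum for 7 days. Treatment at 50 mg/kg ran from day 1 for 14 days; control and model groups received pure water. Mice sacrificed after 14 days of treatment. Data as means ± S.E.M.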

Salmonella typhi = assay: Antibacterial activity against Typhoid bacillus 50071-16 after 24 hrs by microdilution method; format: functional, organism-based; settings: Salmonella enterica subsp. enterica serovar Typhi
Outline: (§2)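 Test agents diluted in culture medium at ratios 1:2.5 to 1:640 (twofold series) and steam-sterilized; pure water as control. Inoculum from 4–5 colonies grown in nutrient broth 8 h at 37 °C, then diluted to 1.5×10^5 CFU/mL. Broth microdilution in 96-well plate, 0.1 ml strain suspension per well, 37 °C 24 h; MIC read visually.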

Escherichia coli = assay: Antibacterial activity against Escherichia coli 44113-5 after 24 hrs by microdilution method; format: functional, organism-based
Outline: (§3)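 Broth microdilution in Mueller Hinton medium, drug media diluted 1:2.5 to 1:640 and sterilized with circulating steam; pure water as control. Four to five colonies grown in nutrient broth 8 h at 37 °C and diluted to 1.5×10^5 CFU/mL. 0.1 ml per well, incubated 37 °C for 24 h; MIC read by observation.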

[2] = tested on: Salmonella enterica subsp. enterica serovar Paratyphi B; assay: Antibacterial activity against Salmonella paratyphi B 0039 after 24 hrs by microdilution method; format: functional, organism-based; settings: 39; outline: as §2
Staphylococcus aureus = assay: Antibacterial activity against Staphylococcus aureus 261112-5 after 24 hrs by microdilution method; format: functional, organism-based; outline: as §3
Mus musculus [3] = assay: Anti-ulcerative colitis activity in DSS-induced BALB/c mouse ulcerative colitis model assessed as decrease in histological scores at 50 mg/kg administrated for 14 days by H and E staining analysis; format: functional, organism-based; settings: time 14.0 day; outline: as §1
Mus musculus [4] = assay: Anti-ulcerative colitis activity in DSS-induced BALB/c mouse ulcerative colitis model assessed as increase in cecum weight at 50 mg/kg administrated for 14 days; format: functional, organism-based; settings: time 14.0 day; outline: as §1
Mus musculus [5] = assay: Anti-inflammatory activity against DSS-induced ulcerative colitis BALB/c mouse model assessed as reduction in MPO activity in colon tissue at 50 mg/kg administrated for 14 days by colorimetric method; format: functional, organism-based; settings: time 14.0 day; outline: as §1
Mus musculus [6] = assay: Anti-inflammatory activity against DSS-induced ulcerative colitis BALB/c mouse model assessed as reduction in IL-1beta protein expression in colon tissue at 50 mg/kg administrated for 14 days by Western blot analysis; format: functional, organism-based; settings: time 14.0 day; outline: as §1
Mus musculus [7] = assay: Anti-ulcerative colitis activity in DSS-induced BALB/c mouse ulcerative colitis model assessed as colon length at 50 mg/kg administrated for 14 days (reference value: 8.350 +/- 1.111 cm); format: functional; settings: time 14 day; outline: as §1
Mus musculus [8] = assay: Anti-inflammatory activity against DSS-induced ulcerative colitis BALB/c mouse model assessed as reduction in IL-1beta mRNA expression in colon tissue at 50 mg/kg administrated for 14 days by RT-qPCR analysis; format: functional, organism-based; settings: time 14.0 day; outline: as §1
Mus musculus [9] = assay: Anti-inflammatory activity against DSS-induced ulcerative colitis BALB/c mouse model assessed as reduction in TNF-alpha protein expression in colon tissue at 50 mg/kg administrated for 14 days by Western blot analysis; format: functional, organism-based; settings: time 14.0 day; outline: as §1
Mus musculus [10] = assay: Anti-inflammatory activity against DSS-induced ulcerative colitis BALB/c mouse model assessed as reduction in mast cells infiltration in colon tissue at 50 mg/kg administrated for 14 days by aldehyde-fuchsin orange G staining based assay; format: functional, organism-based; settings: time 14.0 day; outline: as §1
Mus musculus [11] = assay: Anti-ulcerative colitis activity in DSS-induced BALB/c mouse ulcerative colitis model assessed as reduction in colon damage at 50 mg/kg administrated for 14 days by H and E staining analysis; format: functional, organism-based; settings: time 14.0 day; outline: as §1
Mus musculus [12] = assay: Anti-inflammatory activity against DSS-induced ulcerative colitis BALB/c mouse model assessed as increase in SOD levels in colon tissue at 50 mg/kg administrated for 14 days by xanthine oxidase based method; format: functional, organism-based; settings: time 14.0 day; outline: as §1
Mus musculus [13] = assay: Anti-inflammatory activity against DSS-induced ulcerative colitis BALB/c mouse model assessed as reduction in TNF-alpha mRNA expression in colon tissue at 50 mg/kg administrated for 14 days by RT-qPCR analysis; format: functional, organism-based; settings: time 14.0 day; outline: as §1
Mus musculus [14] = assay: Anti-inflammatory activity against DSS-induced ulcerative colitis BALB/c mouse model assessed as reduction in IL-6 protein expression in colon tissue at 50 mg/kg administrated for 14 days by Western blot analysis; format: functional, organism-based; settings: time 14.0 day; outline: as §1
Pseudomonas aeruginosa = assay: Antibacterial activity against Pseudomonas aeruginosa 10211 incubated for 24 hrs; format: functional, organism-based; outline: as §3
Mus musculus [15] = assay: Anti-ulcerative colitis activity in DSS-induced BALB/c mouse ulcerative colitis model assessed as colon length/colon weight ratio at 50 mg/kg administrated for 14 days (reference value: 22.608 +/- 2.655 cm/g); format: functional; settings: time 14 day; outline: as §1
Streptococcus pyogenes = assay: Antibacterial activity against streptococcus hemolyticus 32210 after 24 hrs by microdilution method; format: functional, organism-based; outline: as §3
Streptococcus pneumoniae = assay: Antibacterial activity against Streptococcus pneumoniae 32215 after 24 hrs by microdilution method; format: functional, organism-based; outline: as §3
Mus musculus [16] = assay: Anti-ulcerative colitis activity in DSS-induced BALB/c mouse ulcerative colitis model of assessed as reduction in disease activity index at 50 mg/kg administrated for 14 days; format: functional, organism-based; settings: time 14.0 day; outline: as §1
Mus musculus [17] = assay: Anti-ulcerative colitis activity in DSS-induced BALB/c mouse ulcerative colitis model assessed as colon weight at 50 mg/kg administrated for 14 days (reference value: 0.369 +/- 0.023 g); format: functional; settings: time 14 day; outline: as §1
Mus musculus [18] = assay: Anti-inflammatory activity against DSS-induced ulcerative colitis BALB/c mouse model assessed as reduction in IL-6 mRNA expression in colon tissue at 50 mg/kg administrated for 14 days by RT-qPCR analysis; format: functional, organism-based; settings: time 14.0 day; outline: as §1
Mus musculus [19] = assay: Anti-ulcerative colitis activity in DSS-induced BALB/c mouse ulcerative colitis model assessed as promoted regeneration of intestinal mucosa at 50 mg/kg administrated for 14 days by H and E staining analysis; format: functional, organism-based; settings: time 14.0 day; outline: as §1
Mus musculus [20] = assay: Anti-inflammatory activity against DSS-induced ulcerative colitis BALB/c mouse model assessed as reduction in colon macroscopic scores at 50 mg/kg administrated for 14 days; format: functional, organism-based; settings: time 14.0 day; outline: as §1
Mus musculus [21] = assay: Anti-ulcerative colitis activity in DSS-induced BALB/c mouse ulcerative colitis model assessed as decrease in spleen weight at 50 mg/kg administrated for 14 days; format: functional, organism-based; settings: time 14.0 day; outline: as §1
Candida albicans = assay: Antifungal activity against Candida albicans 98001 after 24 hrs by microdilution method; format: functional, organism-based; outline: as §3

Row | SMILES | Activity (Salmonella typhi) | Activity (Escherichia coli) | Activity [2] | Activity (Staphylococcus aureus) | Activity (Mus musculus [4]) | Activity (Mus musculus [6]) | Activity (Mus musculus [7]) | Activity (Mus musculus [8]) | Activity (Mus musculus [9]) | Activity (Mus musculus [11]) | Activity (Mus musculus [13]) | Activity (Mus musculus [14]) | Activity (Pseudomonas aeruginosa) | Ratio (Mus musculus [15]) | Activity (Streptococcus pyogenes) | Activity (Streptococcus pneumoniae) | Activity (Mus musculus [16]) | Activity (Mus musculus [17]) | Activity (Mus musculus [18]) | Activity (Mus musculus [21]) | other results
1 | COc1ccc2cc3[n+](cc2c1OCCCCOC(=O)[C@H]1O[C@@H](Oc2cc4oc(-c5ccccc5)cc(=O)c4c(O)c2O)[C@H](O)[C@@H](O)[C@@H]1O)CCc1cc2c(cc1-3)OCO2 | Active | Active | Active | Active | Active | Active | 9.288 cm | Active | Active | Active | Active | Active | Active | 29.769 | Active | Active | Active | 0.311 g | Active | Active | Activity (Mus musculus [1]): Active; Activity (Mus musculus [3]): Active; Activity (Mus musculus [5]): Active; Activity (Mus musculus [10]): Active; Activity (Mus musculus [12]): Active; Activity (Mus musculus [19]): Active; Activity (Mus musculus [20]): Active; Activity (Candida albicans): Active
2 | O=C(O)[C@H]1O[C@@H](Oc2cc3oc(-c4ccccc4)cc(=O)c3c(O)c2O)[C@H](O)[C@@H](O)[C@@H]1O [BAICALIN] | inactive | inactive | inactive | inactive | inactive | inactive | 8.74 cm | inactive | inactive | inactive | inactive | inactive | inactive | 24.172 | inactive | inactive | inactive | 0.369 g | inactive | inactive | Activity (Candida albicans): inactive
3 | COc1ccc2cc3[n+](cc2c1OC)CCc1cc2c(cc1-3)OCO2.[Cl-] [BERBERINE CHLORIDE] | Active | Active | Active | Active | Active | Active | 8.95 cm | Active | Active | Active | Active | Active | Active | 28.175 | Active | Active | Active | 0.315 g | Active | inactive | Activity (Mus musculus [1]): Active; Activity (Mus musculus [3]): Active; Activity (Mus musculus [5]): Active; Activity (Mus musculus [10]): Active; Activity (Mus musculus [19]): Active; Activity (Candida albicans): Active
